Inhibition and IC50 data for 17 molecules are collected here from ChEMBL document CHEMBL1123833, “Novel inhibitors of rat lens aldose reductase: N-[[(substituted amino)phenyl]sulfonyl]glycines” (J Med Chem, 1987).

For experiment [1], the target named is Aldo-keto reductase family 1 member B1 (Rattus norvegicus) (UniProt P07943). Put plainly: Inhibition of rat aldose reductase activity at 100 uM. In outline: (§1)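 Crude rat lens enzyme: 50 lenses homogenized in distilled water and spun at 10000 rpm for 10 min at 0–5 °C. Supernatant diluted so the control rate was 0.010 ± 0.002 A/min. Reaction in 0.1 M phosphate pH 6.2 with 0.104 mM NADPH, started with 10 mM DL-glyceraldehyde. NADPH loss read at 340 nm for 3.0 min against a glyceraldehyde-free blank. Inhibitor tested at 100 μM; % inhibition vs substrate-only control, reported with SEM.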

Experiment [2] has as its target Aldo-keto reductase family 1 member B1 (Rattus norvegicus, UniProt P07943). Nature of the experiment: Inhibition of rat aldose reductase enzyme. In outline: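 Rat lens supernatant (homogenized in water, spun at 0–5 °C, diluted to a control rate of 0.010 ± 0.002 A/min). Assayed in 0.1 M phosphate pH 6.2, 0.104 mM NADPH, 10 mM DL-glyceraldehyde, following A340 decrease for 3.0 min. Four inhibitor concentrations, three determinations each. IC50 from least-squares fit of the log dose-response curve.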

Experiment [3] concerns the target Aldo-keto reductase family 1 member B1 (Rattus norvegicus) (UniProt P07943). Nature of the experiment: Compound was tested for percent inhibition of aldose reductase inhibitory activity using rat lens assay at concentration of 100 uM. In outline:
as §1

As usually defined, the inhibition is the relative decrease from the control value, in per cent. Broadly, the IC50 is the concentration needed to halve the response being measured. Molecule `O=C(O)CNS(=O)(=O)c1ccc(NC(=O)/C=C/c2ccccc2)cc1` showed an inhibition in experiment [1] of 72%. The IC50 in experiment [2] turned out to be 0.69 µM.
`CC(=O)Nc1ccc(S(=O)(=O)NCC(=O)O)cc1` showed an inhibition in experiment [1] of 88%. In experiment [2], this molecule displayed an IC50 of 4.22 µM.
The matching figures for `O=C(O)CNS(=O)(=O)c1ccc(NC(=O)c2ccccc2)cc1`: 81% and 0.41 µM.
In experiment [1], `O=C(O)CNS(=O)(=O)c1ccc(NC(=O)CCc2ccccc2)cc1` displayed an inhibition of 86%. For the same molecule, in experiment [2], 11.5 µM corresponded to half-maximal inhibition (IC50).
In experiment [1], `Nc1ccc(S(=O)(=O)NCC(=O)O)cc1` showed an inhibition of 76%. The IC50 in experiment [2] came out at 16 µM.
Taken in the same sequence, the figures for `O=C(O)CNS(=O)(=O)c1ccc(N/C(S)=N/c2ccccc2)cc1` were 65% and 8.42 µM.
As to `O=C(O)CNS(=O)(=O)c1ccc(NC(=O)COc2ccccc2)cc1`, in experiment [1], the inhibition is 87%. In addition, in experiment [2], the IC50 stood at 2.64 µM.
In experiment [1], `Nc1cccc(S(=O)(=O)NCC(=O)O)c1` showed an inhibition of 73%. For the same molecule, the IC50 in experiment [2] came out at 29 µM.
Take `O=C(O)CNS(=O)(=O)c1ccc(NC(=O)Cc2ccccc2)cc1`: the IC50 in experiment [2] amounted to 2.17 µM. Also, the inhibition in experiment [3] stood at 100%.
Regarding `Nc1ccccc1S(=O)(=O)NCC(=O)O`, in experiment [1], the inhibition turned out to be 74%. The molecule further registered an IC50 in experiment [2] of 38 µM.
For `O=C(O)CNS(=O)(=O)c1cccc(NC(=O)c2ccccc2)c1`, the inhibition in experiment [1] worked out at 79%. In addition, the IC50 in experiment [2] came to 7.12 µM.
Take `O=C(O)CNS(=O)(=O)c1ccc(NC(=O)COCc2ccccc2)cc1`: in experiment [1], the inhibition was found to be 79%. In addition, half-maximal inhibition in experiment [2] (IC50) was put at 3.5 µM.
Turning to `O=C(O)CNS(=O)(=O)c1ccccc1NC(=O)c1ccccc1`, in experiment [1], the inhibition was 52%. The same molecule came in with an IC50 in experiment [2] of 78 µM.
`CN(C)c1ccc(S(=O)(=O)NCC(=O)O)cc1`: the inhibition in experiment [1] was found to be 80%. In experiment [2], this molecule returned an IC50 of 10.9 µM.
In experiment [1], `O=C(O)CNS(=O)(=O)c1ccc(NCc2ccccc2)cc1` displayed an inhibition of 71%. Besides, the half-inhibitory concentration (IC50) in experiment [2] was found to be 7.04 µM.
The molecule `O=C(O)CNS(=O)(=O)c1ccc(NC(=O)Nc2ccccc2)cc1` registered an inhibition in experiment [1] of 83%. The molecule also came in with an IC50 in experiment [2] of 2.75 µM.
In the case of `O=C(O)CNS(=O)(=O)c1ccc(NC(=O)OCc2ccccc2)cc1`, in experiment [1], the inhibition was 82%. The IC50 in experiment [2] was found to be 6.03 µM.
